Holding throughout (assay type): cell-based
For assay [1], the system named is transcriptome of MCF-7 cells. The assay is described as follows: RNA-Seq global gene expression. The settings on record: MCF-7, RNA-Seq; 10 nM E2 + 1 μM 4OHT or 15 μM R4K1.
The subject of assay [2] is ER-regulated genes PTGES, PR, PS2, EGR3, IGFBP4 in MCF-7 cells. Description: RT-qPCR of ER-regulated native genes, MCF-7. The following applies: 10 nM E2, 2 hrs. In a few lines: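 MCF-7 cells in charcoal-dextran-stripped 5% FBS were pretreated with test compound (15 μM, 24 h), 4-hydroxytamoxifen (1 μM, 2 h) or DMSO, then with 10 nM 17β-estradiol for 2 h. Total RNA was assayed by RT-qPCR, normalised to 36B4 and converted to fold change versus DMSO vehicle by ΔΔCt. Error bars are SD.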

Another assay has as its system MCF-7 cells. The assay is described as follows: Proliferation assay. The settings on record: 10 nM estradiol, 24 hours. Put shortly:
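MCF-7 cells in charcoal-dextran-stripped 5% FBS were given vehicle or 15 μM test compound, with or without 10 nM estradiol, starting on day 3. Cells were counted 24 h later by brightfield imaging cytometry. Fold change was taken versus vehicle control over three independent experiments, with error bars as SD.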

For the molecule `CC/C(=C(\c1ccc(O)cc1)c1ccc(OCCN(C)C)cc1)c1ccccc1` [4OHT, 4-hydroxytamoxifen], in assay [1], the “reversal of E2-regulated genes of cluster 2 (226 genes)” value is given as “reversed fully” and the “reversal of E2-regulated genes of cluster 3 (87 genes)” value is given as “reversed fully”.

Consider `C[C@]12CC[C@@H]3c4ccc(O)cc4CC[C@H]3[C@@H]1CC[C@@H]2O` [Estradiol, 17β-estradiol], for which the “expression of five ER-regulated genes, estradiol” value in assay [2] is listed as “induced expression of each of the five genes”. The “proliferation of MCF-7 cells, estradiol” value with MCF-7 cells was “stimulated proliferation”.

Values taken from publication PMC6057476 (ACS chemical biology, 2018).
